# Laboratory results reported in ChEMBL document CHEMBL1147244, “Constituents of the Vietnamese medicinal plant Streptocaulon juventas and their antiproliferative activity against the human HT-1080 fibrosarcoma cell line” (J Nat Prod, 2003).
# Test system: HT-1080
# Assay: Antiproliferative activity against human HT1080 cells after 72 hrs by MTT assay
# Assay type: functional, cell-based
# Conditions: HT-1080, 72 h
# Procedure, shortened: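 HT-1080 fibrosarcoma cells were grown in EME medium with 10% heat-inactivated FCS and 2 mM glutamine at 37 °C, 5% CO2. Cells were seeded at 2 × 10³ per well and left 24 h to attach. Samples were dissolved in DMSO/PBS, with final DMSO below 0.25%, and added at varying concentrations. After 2 h with MTT, formazan was extracted in DMSO and read at 550 nm. IC50 was taken from the mean of four wells.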
row,SMILES,IC50 [µM]
1,C[C@H]1O[C@@H](O[C@@H]2C[C@H]3CC[C@@H]4[C@H](CC[C@]5(C)[C@@H](C6=CC(=O)OC6)CC[C@]45O)[C@@]3(C)[C@H](O)C2)C[C@@H](O)[C@@H]1O,1.1
2,C[C@H]1O[C@@H](O[C@H]2CC[C@]3(C)[C@H]4CC[C@]5(C)[C@@H](C6=CC(=O)OC6)CC[C@]5(O)[C@@H]4CC[C@]3(O)C2)C[C@@H](O)[C@@H]1O,0.093
3,CO[C@@H]1[C@@H](O)[C@H](O[C@@H]2[C@@H](C)O[C@@H](O[C@H]3CC[C@@]4(C)[C@H](CC[C@@H]5[C@@H]4CC[C@]4(C)[C@@H](C6=CC(=O)OC6)CC[C@]54O)C3)C[C@H]2OC)O[C@H](C)[C@H]1O[C@@H]1O[C@H](CO[C@@H]2O[C@H](CO)[C@@H](O)[C@H](O)[C@H]2O)[C@@H](O)[C@H](O)[C@H]1O,0.22
4,CC(=O)O[C@@H]1C[C@H](O[C@H]2CC[C@@]3(C)[C@H](CC[C@@H]4[C@@H]3CC[C@]3(C)[C@@H](C5=CC(=O)OC5)CC[C@]43O)C2)O[C@H](C)[C@H]1O[C@@H]1O[C@H](CO[C@@H]2O[C@H](CO)[C@@H](O)[C@H](O)[C@H]2O)[C@@H](O)[C@H](O)[C@H]1O,0.59
5,C[C@H]1O[C@@H](O[C@H]2CC[C@@]3(C)[C@H](CC[C@@H]4[C@@H]3CC[C@]3(C)[C@@H](C5=CC(=O)OC5)CC[C@]43O)C2)C[C@@H](O)[C@@H]1O[C@@H]1O[C@H](CO[C@@H]2O[C@H](CO)[C@@H](O)[C@H](O)[C@H]2O)[C@@H](O)[C@H](O)[C@H]1O,0.054
6,CO[C@@H]1[C@@H](O)[C@H](O[C@H]2CC[C@]3(C)[C@H]4CC[C@]5(C)[C@@H](C6=CC(=O)OC6)CC[C@]5(O)[C@@H]4CC[C@]3(O)C2)O[C@H](C)[C@H]1O[C@@H]1O[C@H](CO)[C@@H](O)[C@H](O)[C@H]1O,0.67
7,C[C@]12[C@H](CC[C@@H]3[C@@H]1CC[C@]1(C)[C@@H](C4=CC(=O)OC4)CC[C@]31O)C[C@@H](O)C[C@H]2O [ACOVENOSIGENIN A],1.2
8,C[C@H]1O[C@@H](O[C@H]2CC[C@]3(C)[C@H]4CC[C@]5(C)[C@@H](C6=CC(=O)OC6)CC[C@]5(O)[C@@H]4CC[C@]3(O)C2)C[C@@H](O)[C@@H]1O[C@@H]1O[C@H](CO)[C@@H](O)[C@H](O)[C@H]1O [CORCHORUSOSIDE C],0.092
9,C[C@]12CC[C@H](O[C@@H]3O[C@H](CO[C@@H]4O[C@H](CO)[C@@H](O)[C@H](O)[C@H]4O)[C@@H](O)[C@H](O)[C@H]3O)C[C@H]1CC[C@@H]1[C@@H]2CC[C@]2(C)[C@@H](C3=CC(=O)OC3)CC[C@]12O [DIGITOXIGENIN GENTIOBIOSIDE],1.6
10,C[C@]12CC[C@H](O[C@@H]3O[C@H](CO)[C@@H](O)[C@H](O)[C@H]3O[C@@H]3O[C@H](CO)[C@@H](O)[C@H](O)[C@H]3O)C[C@H]1CC[C@@H]1[C@@H]2CC[C@]2(C)[C@@H](C3=CC(=O)OC3)CC[C@]12O [DIGITOXIGENIN SOPHOROSIDE],0.46
11,C[C@]12CC[C@H](O)C[C@H]1CC[C@@H]1[C@@H]2CC[C@]2(C)[C@@H](C3=CC(=O)OC3)CC[C@]12O [DIGITOXIGENIN],1.5
12,COc1cccc2c1C(=O)c1c(O)c3c(c(O)c1C2=O)C[C@@](O)(C(=O)CO)C[C@@H]3O[C@H]1C[C@H](N)[C@H](O)[C@H](C)O1 [DOXORUBICIN],0.059
13,CO[C@@H]1C[C@H](O[C@H]2CC[C@@]3(C)[C@H](CC[C@@H]4[C@@H]3CC[C@]3(C)[C@@H](C5=CC(=O)OC5)CC[C@]43O)C2)O[C@H](C)[C@H]1O[C@@H]1O[C@H](CO[C@@H]2O[C@H](CO)[C@@H](O)[C@H](O)[C@H]2O)[C@@H](O)[C@H](O)[C@H]1O [ECHUJIN],0.055
14,O=c1[nH]cc(F)c(=O)[nH]1 [FLUOROURACIL],3.7
15,CO[C@@H]1C[C@H](O[C@H]2CC[C@]3(C)[C@H]4CC[C@]5(C)[C@@H](C6=CC(=O)OC6)CC[C@]5(O)[C@@H]4CC[C@]3(O)C2)O[C@H](C)[C@H]1O [PERIPLOCYMARIN],0.096
16,C[C@]12CC[C@H](O[C@@H]3O[C@H](CO)[C@@H](O)[C@H](O)[C@H]3O)C[C@@]1(O)CC[C@@H]1[C@@H]2CC[C@]2(C)[C@@H](C3=CC(=O)OC3)CC[C@]12O [PERIPLOGENIN GLUCOSIDE],0.16
17,C[C@]12CC[C@H](O)C[C@@]1(O)CC[C@@H]1[C@@H]2CC[C@]2(C)[C@@H](C3=CC(=O)OC3)CC[C@]12O [PERIPLOGENIN],0.81
18,CC(=O)O[C@H]1C[C@]2(O)[C@@H]3CC[C@@H]4C[C@@H](O[C@H]5C[C@@H](O)[C@H](O[C@@H]6O[C@H](CO)[C@@H](O)[C@H](O)[C@H]6O)[C@@H](C)O5)CC[C@]4(C)[C@H]3CC[C@]2(C)[C@H]1C1=CC(=O)OC1 [SUBALPINOSIDE],0.18
